From the array DNA melting data of Ke et al. (doi:10.1101/2024.01.08.574731) come the findings set out here.

The nature of data set [1]: melting temperature; fluorescence melt of hairpins on a sequencing array, two-state fit, raised by 9.35 °C to match UV melts. The conditions noted are these: sodium 0.088 M. The procedure, abridged:
(§1)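 To match UV melts, fitted temperatures were raised by 9.35 °C. These fits were bootstrapped two-state models that gave melting temperature and folding enthalpy, combined by inverse variance over four replicates. The input was normalised Cy3 fluorescence of library hairpins with annealed Cy3 and quencher oligos on a sequenced MiSeq flow cell, imaged in 50 mM Na-HEPES pH 8.0, 25 mM NaCl in 2.5 °C steps up to 60 °C.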

Data set [2] is described as follows: folding enthalpy; higher = less favourable; fluorescence melt of hairpins on a sequencing array, two-state fit. To be noted: sodium 0.088 M. The method in brief: as §1

As for GCGTGCTCACGC ((((....)))), the Tm in data set [1] was 58.6 °C. Moreover, in data set [2], the folding enthalpy is -25 kcal/mol.
Turning to GATCTGTGCGCAGATC ((((((....)))))), in data set [1], the Tm came to 57 °C. The folding enthalpy in data set [2] was -47.1 kcal/mol.
For GCCGAGCGAAAGCTTTGC ((..(((....)))..)), in that order: 39.1 °C and -12.6 kcal/mol.
For GTTCGAGGAAACTCGGAC ((.((((....)))).)), in that order: 51.3 °C and -40.9 kcal/mol.
For GGGAACGAAAGTTCTCCC ((((((....)))..))), in that order: 45 °C and -14.7 kcal/mol.
Turning to GCATAATCGAAAGATTGC (((..(((....)))))), the Tm in data set [1] stood at 37.2 °C. Besides, the folding enthalpy in data set [2] is -18.1 kcal/mol.
Take CGCGGAAATCTCCGCG ((((((....)))))): the Tm in data set [1] amounted to 62.2 °C. Further, the folding enthalpy in data set [2] is -40.2 kcal/mol.
For the sequence GTATGGGGAAACTCGTAC (((.(.(....).).))), the Tm in data set [1] stood at 29.1 °C. Moreover, the folding enthalpy in data set [2] is -11.6 kcal/mol.
For the sequence GTCAATCGAAAGATCGAC (((.(((....))).))), the Tm in data set [1] is 41.2 °C. Also, the folding enthalpy in data set [2] is -29 kcal/mol.
On to CGTTCGGAAACGAGACG ((((((....))).))), for which the Tm in data set [1] was determined as 39 °C. The folding enthalpy in data set [2] was -24.1 kcal/mol.
Taken in the same sequence, the figures for GAGAACGAAAGTTAGCTC ((((((....)))..))) were 24.5 °C and -10 kcal/mol.
For GCATTCGAAAGAAAATGC ((((((....)))..))), in that order: 34.6 °C and -24.8 kcal/mol.
Taken in the same sequence, the figures for GGGCACGAAAGTGTACCC ((((((....)))..))) were 50.3 °C and -18.4 kcal/mol.
As to GGATTAGCGAAAGCTTCC (((..(((....)))))), the Tm in data set [1] was determined as 32.7 °C. Further, the folding enthalpy in data set [2] was -11.1 kcal/mol.
Taken in the same sequence, the figures for GGCATTGGAAACGATGTC (.(((.(....).))).) were 35.1 °C and -25.7 kcal/mol.
For GATCTTTAAGAAGATC ((((((....)))))), in that order: 41.5 °C and -34.9 kcal/mol.
Taken in the same sequence, the figures for GATACACGAAAGTGCATC (((.(((....))).))) were 44.2 °C and -23.7 kcal/mol.
For CGCGCGGAAACGCAGGCG ((((((....)))..))), the Tm in data set [1] came out at 57.2 °C. The folding enthalpy in data set [2] is -28.6 kcal/mol.
Consider GGCCCCTCGAAAGAGGCC (((..(((....)))))), for which the Tm in data set [1] was 43.8 °C. In addition, in data set [2], the folding enthalpy is -15.6 kcal/mol.
As for GTGTCCGAAAGGAGTCAC ((((((....)))..))), in data set [1], the Tm amounted to 35 °C. In addition, in data set [2], the folding enthalpy was -19.1 kcal/mol.
Taken in the same sequence, the figures for GCTAAGCGAAAGCCTAGC ((((.((....)).)))) were 49.1 °C and -21.9 kcal/mol.
For GTGTAGGGAAACCTATGC (..((((....))))..), in that order: 30.9 °C and -12.2 kcal/mol.
Taken in the same sequence, the figures for GTTGTGGGAAACCATAAC (((.(((....))).))) were 43.5 °C and -32.4 kcal/mol.
As to GCTCTTACGAAAGTAAGC (((..(((....)))))), the Tm in data set [1] turned out to be 34.7 °C. Also, the folding enthalpy in data set [2] was -9.83 kcal/mol.
Taken in the same sequence, the figures for GTGTACGGAAACGTGCAC (((.(((....))).))) were 55.3 °C and -28.3 kcal/mol.
Taken in the same sequence, the figures for GTCAACGAAAGTTAGAC ((((((....))).))) were 41 °C and -23.5 kcal/mol.
For GATCCTAGCGAGGATC ((((((....)))))), in that order: 52.8 °C and -32.9 kcal/mol.
As for GACTCCGGAAACGGAACC (..((((....))))..), the Tm in data set [1] is 26.1 °C. The folding enthalpy in data set [2] was -8.88 kcal/mol.
Turning to GATCTTTGGAAAGATC ((((((....)))))), the Tm in data set [1] was 42.7 °C. Besides, the folding enthalpy in data set [2] is -31.5 kcal/mol.
Take GGATTGCGAAAGCATTCC (((.(((....))).))): the Tm in data set [1] amounted to 52.8 °C. Besides, the folding enthalpy in data set [2] is -36.2 kcal/mol.
For GTCGATGGAAACATTGAC (((.(((....))).))), in that order: 48.3 °C and -36.2 kcal/mol.
For GCGAGCGAAAGCTGGCGC ((((((....)))..))), in that order: 68.7 °C and -25 kcal/mol.
Taken in the same sequence, the figures for GATCCATTACTGGATC ((((((....)))))) were 51.1 °C and -29.9 kcal/mol.
With GTATCCCCGAAAGGGTAC (((..(((....)))))), the Tm in data set [1] came out at 35.5 °C. Besides, the folding enthalpy in data set [2] is -14.8 kcal/mol.
For GCAGTTCGAAAGAAGTGC (((.(((....))).))), in that order: 56.2 °C and -51 kcal/mol.
Taken in the same sequence, the figures for GTGGGGCCGAAAGGCCAC (((..(((....)))))) were 64.9 °C and -16.2 kcal/mol.
For GATCTGGACGCAGATC ((((((....)))))), in that order: 51.3 °C and -47 kcal/mol.
